Data as given in ChEMBL document CHEMBL1255544, “Synthesis and evaluation of novel chloropyrrole molecules designed by molecular hybridization of common pharmacophores as potential antimicrobial agents” (2010).
In brackets after ≈: the same amount, converted by molar mass. Activity calls are given as the source filed them. The rule behind the calls is not given here.

How the values were obtained:
Candida albicans [1] = assay: Antimicrobial activity against Candida albicans after 48 hrs by agar dilution method; format: functional
Outline: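 Candida albicans tested by agar dilution, with compounds in DMSO.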

Escherichia coli [2] = assay: Antimicrobial activity against Escherichia coli ATCC […] after 24 hrs by broth dilution method; format: functional
Outline: (§1)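 MIC by broth dilution: the lowest concentration (highest dilution) that arrested bacterial or fungal growth. Strains were E. coli ATCC-25922, S. aureus ATCC-25923, P. aeruginosa ATCC-27853 and C. albicans.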

Candida albicans [3] = assay: Antimicrobial activity against Candida albicans after 48 hrs by broth dilution method; format: functional; outline: as §1
Staphylococcus aureus [4] = assay: Antimicrobial activity against Staphylococcus aureus ATCC 25923 after 24 hrs by broth dilution method; format: functional; settings: ATCC 25923, 24 h; outline: as §1
Escherichia coli [5] = assay: Antimicrobial activity against Escherichia coli ATCC […] after 24 hrs by disk diffusion method; format: functional
Outline: (§2)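 Zone of inhibition by disc diffusion against E. coli ATCC-25922, S. aureus ATCC-25923, P. aeruginosa ATCC-27853 and recultured Klebsiella pneumoniae.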

Klebsiella pneumoniae [6] = assay: Antimicrobial activity against Klebsiella pneumoniae after 24 hrs by disk diffusion method; format: functional; outline: as §2
Staphylococcus aureus [7] = assay: Antimicrobial activity against Staphylococcus aureus ATCC 25923 after 24 hrs by disk diffusion method; format: functional; outline: as §2
Pseudomonas aeruginosa [8] = assay: Antimicrobial activity against Pseudomonas aeruginosa ATCC 27853 after 24 hrs by disk diffusion method; format: functional; outline: as §2
Pseudomonas aeruginosa [9] = assay: Antimicrobial activity against Pseudomonas aeruginosa ATCC 27853 after 24 hrs by broth dilution method; format: functional; settings: ATCC 27853, 24 h; outline: as §1
Klebsiella pneumoniae [10] = assay: Antimicrobial activity against Klebsiella pneumoniae at 100 ug/ml after 24 hrs by broth dilution method; format: functional, organism-based

Compound | MIC (Escherichia coli [2]) [µg/mL] | MIC (Candida albicans [3]) [µg/mL] | MIC (Staphylococcus aureus [4]) [µg/mL] | MIC (Pseudomonas aeruginosa [9]) [µg/mL] | diameter of the inhibition zone (DIZ) (Candida albicans [1]) [mm] | diameter of the inhibition zone (DIZ) (Escherichia coli [5]) [mm] | diameter of the inhibition zone (DIZ) (Klebsiella pneumoniae [6]) [mm] | diameter of the inhibition zone (DIZ) (Staphylococcus aureus [7]) [mm] | diameter of the inhibition zone (DIZ) (Pseudomonas aeruginosa [8]) [mm] | Activity (Klebsiella pneumoniae [10])
COc1ccc(/C=C/C(=O)c2cc(Cl)c(Cl)[nH]2)cc1 | 12.5 (≈ 42.2 µM) | 50 (≈ 169 µM) | 12.5 (≈ 42.2 µM) | 100 (≈ 338 µM) | 12 | 13 | 18 | 20 | 17 | 
O=C(/C=C/c1ccco1)c1cc(Cl)c(Cl)[nH]1 | 3.12 (≈ 12.2 µM) | 50 (≈ 195 µM) | 1.56 (≈ 6.09 µM) | 25 (≈ 97.6 µM) | 14 | 21 | 15 | 25 | 17 | 
COc1ccc(/C=C/C(=O)c2cc(Cl)c[nH]2)cc1 | 12.5 (≈ 47.8 µM) | 50 (≈ 191 µM) | 12.5 (≈ 47.8 µM) | 25 (≈ 95.5 µM) | 12 | 16 |  | 18 | 15 | inactive
COc1ccc(OC)c(/C=N/NC(=O)c2cc(Cl)c(Cl)[nH]2)c1 | 3.12 (≈ 9.13 µM) | 12.5 (≈ 36.5 µM) | 1.56 (≈ 4.56 µM) | 25 (≈ 73.1 µM) | 24 | 20 | 18 | 24 | 13 | 
COc1ccc(/C=N/NC(=O)c2cc(Cl)c(Cl)[nH]2)cc1 | 12.5 (≈ 40 µM) | 12.5 (≈ 40 µM) | 6.25 (≈ 20 µM) | 25 (≈ 80.1 µM) | 24 | 19 | 16 | 20 | 20 | 
O=C(/C=C/c1ccc(Cl)cc1)c1cc(Cl)c(Cl)[nH]1 | 6.25 (≈ 20.8 µM) | 50 (≈ 166 µM) | 3.12 (≈ 10.4 µM) | 25 (≈ 83.2 µM) | 14 | 16 | 17 | 25 | 16 | 
O=C(/C=C/c1ccc(Cl)cc1)c1cc(Cl)c[nH]1 | 25 (≈ 93.9 µM) | 50 (≈ 188 µM) | 12.5 (≈ 47 µM) | 100 (≈ 376 µM) | 13 | 12 |  | 16 | 16 | inactive
CN(C)c1ccc(/C=N/NC(=O)c2cc(Cl)c(Cl)[nH]2)cc1 | 6.25 (≈ 19.2 µM) | 12.5 (≈ 38.4 µM) | 12.5 (≈ 38.4 µM) | 25 (≈ 76.9 µM) | 22 | 22 | 12 | 15 | 15 | 
COc1ccc(/C=N/NC(=O)c2cc(Cl)c(Cl)[nH]2)cc1OC | 3.12 (≈ 9.13 µM) | 12.5 (≈ 36.5 µM) | 1.56 (≈ 4.56 µM) | 12.5 (≈ 36.5 µM) | 24 | 20 | 17 | 25 | 18 | 
C[C@@H]1[C@H](O)[C@@H](C)/C=C/C=C/C=C/C=C/C=C/C=C/C=C/[C@H](O[C@@H]2O[C@H](C)[C@@H](O)[C@H](N)[C@@H]2O)C[C@@H]2O[C@](O)(C[C@@H](O)C[C@@H](O)[C@H](O)CC[C@@H](O)C[C@@H](O)CC(=O)O[C@H]1C)C[C@H](O)[C@H]2C(=O)O [AMPHOTERICIN B] |  | 1.56 (≈ 1.69 µM) |  |  | 25 |  |  |  |  | 
COc1ccc(OC)c(/C=C/C(=O)c2cc(Cl)c[nH]2)c1 | 12.5 (≈ 42.8 µM) | 50 (≈ 171 µM) | 12.5 (≈ 42.8 µM) | 100 (≈ 343 µM) | 16 | 18 |  | 19 | 15 | inactive
COc1ccc(OC)c(/C=C/C(=O)c2cc(Cl)c(Cl)[nH]2)c1 | 6.25 (≈ 19.2 µM) | 50 (≈ 153 µM) | 6.25 (≈ 19.2 µM) | 100 (≈ 307 µM) | 15 | 20 | 16 | 22 | 15 | 
O=C(N/N=C/c1ccccc1O)c1cc(Cl)c(Cl)[nH]1 | 3.12 (≈ 10.5 µM) | 12.5 (≈ 41.9 µM) | 1.56 (≈ 5.23 µM) | 50 (≈ 168 µM) | 16 | 18 | 19 | 22 | 18 | 
O=C(N/N=C/c1ccc(Cl)cc1)c1cc(Cl)c(Cl)[nH]1 | 3.12 (≈ 9.87 µM) | 12.5 (≈ 39.5 µM) | 1.56 (≈ 4.93 µM) | 25 (≈ 79 µM) | 20 | 22 | 20 | 24 | 16 | 
COc1ccc(/C=C/C(=O)c2cc(Cl)c[nH]2)cc1OC | 12.5 (≈ 42.8 µM) | 50 (≈ 171 µM) | 12.5 (≈ 42.8 µM) | 100 (≈ 343 µM) | 12 | 16 |  | 13 | 14 | inactive
O=C(/C=C/c1ccccc1O)c1cc(Cl)c[nH]1 | 25 (≈ 101 µM) | 50 (≈ 202 µM) | 12.5 (≈ 50.5 µM) | 25 (≈ 101 µM) | 15 | 10 |  | 16 | 18 | inactive

Further lines, with some results ahead:

MIC (Escherichia coli [2]) [µg/mL] | MIC (Candida albicans [3]) [µg/mL] | MIC (Staphylococcus aureus [4]) [µg/mL] | MIC (Pseudomonas aeruginosa [9]) [µg/mL] | Compound | diameter of the inhibition zone (DIZ) (Candida albicans [1]) [mm] | diameter of the inhibition zone (DIZ) (Escherichia coli [5]) [mm] | diameter of the inhibition zone (DIZ) (Klebsiella pneumoniae [6]) [mm] | diameter of the inhibition zone (DIZ) (Staphylococcus aureus [7]) [mm] | diameter of the inhibition zone (DIZ) (Pseudomonas aeruginosa [8]) [mm] | Activity (Klebsiella pneumoniae [10])
25 (≈ 105 µM) | 25 (≈ 105 µM) | 25 (≈ 105 µM) | 100 (≈ 421 µM) | O=C(N/N=C/c1ccco1)c1cc(Cl)c[nH]1 | 21 | 23 |  | 24 | 15 | inactive
12.5 (≈ 50.5 µM) | 25 (≈ 101 µM) | 12.5 (≈ 50.5 µM) | 100 (≈ 404 µM) | O=C(N/N=C/c1ccccc1)c1cc(Cl)c[nH]1 | 20 | 14 |  | 17 | 14 | inactive
12.5 (≈ 40.6 µM) | 25 (≈ 81.2 µM) | 6.25 (≈ 20.3 µM) | 100 (≈ 325 µM) | COc1ccc(OC)c(/C=N/NC(=O)c2cc(Cl)c[nH]2)c1 | 13 | 15 |  | 20 | 15 | inactive
6.25 (≈ 23.7 µM) | 25 (≈ 94.8 µM) | 6.25 (≈ 23.7 µM) | 100 (≈ 379 µM) | O=C(N/N=C/c1ccccc1O)c1cc(Cl)c[nH]1 | 18 | 20 |  | 17 | 14 | inactive
12.5 (≈ 40.6 µM) | 25 (≈ 81.2 µM) | 12.5 (≈ 40.6 µM) | 100 (≈ 325 µM) | COc1ccc(/C=N/NC(=O)c2cc(Cl)c[nH]2)cc1OC | 20 | 12 |  | 20 | 16 | inactive
12.5 (≈ 45 µM) | 25 (≈ 90 µM) | 12.5 (≈ 45 µM) | 100 (≈ 360 µM) | COc1ccc(/C=N/NC(=O)c2cc(Cl)c[nH]2)cc1 | 15 | 10 |  | 18 | 14 | inactive
12.5 (≈ 43 µM) | 25 (≈ 86 µM) | 12.5 (≈ 43 µM) | 100 (≈ 344 µM) | CN(C)c1ccc(/C=N/NC(=O)c2cc(Cl)c[nH]2)cc1 | 18 | 17 |  | 10 | 14 | inactive
12.5 (≈ 56.4 µM) | 50 (≈ 226 µM) | 12.5 (≈ 56.4 µM) | 25 (≈ 113 µM) | O=C(/C=C/c1ccco1)c1cc(Cl)c[nH]1 | 18 | 20 |  | 22 | 17 | inactive
12.5 (≈ 44.3 µM) | 25 (≈ 88.6 µM) | 3.12 (≈ 11.1 µM) | 100 (≈ 354 µM) | O=C(N/N=C/c1ccc(Cl)cc1)c1cc(Cl)c[nH]1 | 17 | 16 |  | 26 | 15 | inactive
6.25 (≈ 22.3 µM) | 25 (≈ 89.4 µM) | 3.12 (≈ 11.2 µM) | 50 (≈ 179 µM) | O=C(N/N=C/c1c(O)cccc1O)c1cc(Cl)c[nH]1 | 18 | 21 |  | 24 | 14 | inactive
